CRFR2-BP ag: agonists of human CRF-binding protein/CRF-R2 receptor complex | HEK293 CRF-R2/CRF-BP, calcium dye fluorescence (FLIPR); percent of saturating CRF peptide response | activation, % at 13.2 µM | actives 0.46% (n = 350,000) | AID 588473;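 active = activation of at least 50%, plus an integration ratio under a set limit after plate pattern correction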
beta cell repl: inducers of beta-cell replication in MIN6 cells | actives 0.29% (n = 330,000) | proliferation, % at 10 µM | MIN6 cells proliferation, ATPlite luminescence, 48 h; cells starved in 0.2% serum; 100% = growth in 10% serum | AID 2380;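 active = compounds whose signal lies at least 3.5 SD above the mean of all wells on their plate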
UCH37 DUB inh: inhibitors of human deubiquitinating enzyme UCH37; Q9Y5K5; purified proteasome/UCH37, Ub-AMC cleavage fluorescence; inhibition, % (concentration not given with the values); actives 0.33% (n = 330,000); AID 588478;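 active = mean inhibition over replicate wells above about 20%, limit read from the data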
Target sequence (Q9Y5K5 whole entry, looked up): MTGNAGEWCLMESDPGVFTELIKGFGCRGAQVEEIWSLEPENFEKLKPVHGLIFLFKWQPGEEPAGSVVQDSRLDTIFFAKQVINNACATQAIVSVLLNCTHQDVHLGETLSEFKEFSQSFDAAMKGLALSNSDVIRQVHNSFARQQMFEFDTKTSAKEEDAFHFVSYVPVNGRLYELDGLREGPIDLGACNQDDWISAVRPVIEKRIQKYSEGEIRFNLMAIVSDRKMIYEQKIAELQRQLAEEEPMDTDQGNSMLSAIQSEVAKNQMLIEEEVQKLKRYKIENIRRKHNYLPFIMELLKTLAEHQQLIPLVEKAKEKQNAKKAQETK
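Reagent: Ub-AMC substrate; assay system: Proteasome-associated human UCH37 deubiquitinase; controls: no-proteasome and no-compound wells; read-out: % inhibition of Ub-AMC cleavage fluorescence; timing: 30 min preincubation with enzyme, 25 min cleavage at room temperature; signal: AMC fluorescence from Ub-AMC cleavage, excitation 355 nm, emission 460 nm; buffer or medium: Tris-HCl pH 7.4 plus ovalbumin, ATP-MgCl2, DTT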
hiPSC survival: hiPSC single-cell survival enhancement. actives 0.044% (n = 360,000). ATPlite luminescence; 100% = ROCK inhibitor wells, 0% = DMSO. survival enhancement, % at 20 µM; in the data active = survival enhancement above about 18%;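 also: cells exposed to compounds for 16 hours before the ATP read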
H9c2 protect: myocardial damage modulation in H9c2 cells; H9c2 cardiomyocytes, H2O2 injury protection, ATPLite, 2 h; actives 0.63% (n = 360,000); AID 588492; protection from H2O2 cell death, % at 20 µM;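 active = compounds giving at least 50% protection of heart cells from peroxide-induced death in the single-dose screen, raw or plate-pattern-corrected value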
CRFBP-R2 block: antagonists of CRF-binding protein/CRF-R2 receptor complex; AID 588475; actives 0.59% (n = 350,000); inhibition, % at 11.8 µM; HEK293 CRF-R2/CRF-BP, CRF-induced calcium fluorescence;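 active = inhibition of the ligand-induced calcium signal above about 50% at the single tested concentration, limit read from the data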
Numbers stand for hits; - = inactive; . = no result given. An excerpt weighted towards active compounds, which were near 2.1% of everything screened.

SMILES	CRFR2-BP ag	beta cell repl	UCH37 DUB inh	hiPSC survival	H9c2 protect	CRFBP-R2 block
CNc1oc(-c2ccco2)nc1C#N	-	-	-	-	-	-
CCOC(=O)C1=Nc2ccccc2C1=[N+]=[N-]	-	-	.	-	72	-
COc1cccc(NC(=S)NC(=O)Cc2ccc(Cl)cc2)c1	68	-	-	-	-	-
OCCN1CCN(c2nc(NCc3ccco3)c3ccccc3n2)CC1	-	-	-	-	-	-
CC1C2=C(CC(C)(C)CC2=O)NC2=C1C(=O)CC(C)(C)C2	68	-	-	-	-	-
O=C(Nc1ccccc1N1CCCCC1)C1CCN(C(=O)c2ccc(Cl)cc2)CC1	-	-	-	-	-	100
Cc1ccc(Cn2c(SCC(=O)NCC3CCCO3)nc3ccsc3c2=O)cc1 (stereo not drawn)	-	-	-	-	-	54
C[C@H](CO)N1C[C@H](C)[C@@H](CN(C)C(=O)Nc2ccc(C(F)(F)F)cc2)Oc2c(NC(=O)Nc3ccccc3)cccc2C1=O	-	-	-	-	-	-
CC(Oc1ccccc1)C(=O)Nc1nc(-c2ccccn2)cs1 (stereo not drawn)	-	-	-	-	52	-
CCN(CC)c1ccc([N+](=O)[O-])cc1C=NNC(=O)CC#N	.	.	-	.	.	.
CCC(CC)C(=O)N(CCc1ccc(OC)cc1)Cc1nc2ccccc2c(=O)[nH]1	-	-	-	-	56	-
COc1cccc(C(=O)Nc2nnc(-c3ccc(F)cc3)o2)c1	-	-	-	-	-	-
COc1ccccc1CN1CCCC(C(=O)N(C)Cc2ccccc2)C1 (stereo not drawn)	-	.	-	-	-	55
CCOC(=O)c1cc(NC(=O)Nc2cc(C)ccn2)c(C)nc1C	-	-	-	-	-	113
O=C(NCc1cc(C(F)(F)F)ccc1Cl)c1cccc2c1C(=O)c1ccc(N3CCC(Cc4ccccc4)CC3)cc1S2(=O)=O	73	-	-	-	-	-
O=C(NCCc1csc(-c2ccccc2)n1)c1c(F)cccc1Cl	-	-	-	-	-	88
Cc1c(Nc2cc(Cl)c3nonc3c2[N+](=O)[O-])c(=O)n(-c2ccccc2)n1C	-	-	-	33	-	-
CCN1CCN(c2ccc(S(=O)(=O)N3CCOCC3)cc2NC(=O)c2ccccc2SC)CC1	-	-	-	-	-	-
c1ccc(CN2CCN(c3nc(NCc4ccco4)c4ccccc4n3)CC2)cc1	-	-	-	30	-	-
Nc1scc2c(C(=O)NN=Cc3ccc(Cl)cc3)nn(-c3ccccc3)c(=O)c12	.	.	-	.	.	.
O=C(CCC(=O)Nc1cc(C(F)(F)F)ccc1Cl)NN=Cc1cc([N+](=O)[O-])ccc1O	.	.	-	.	.	.
O=C(CSc1nc2ccccc2c(=O)[nH]1)c1ccc(O)c(O)c1	-	-	-	-	58	-
NC(=O)c1nsc(C(=O)N(CCc2ccccc2)C(C(=O)NC2CCCC2)c2ccco2)c1N (stereo not drawn)	-	-	-	-	78	-
Cc1ccccc1N(CC(=O)NN=Cc1cc(Br)c(C)o1)S(C)(=O)=O	.	.	-	.	.	.
C/C(=N/NS(=O)(=O)c1ccc(C)cc1)c1c(O)c2ccccc2oc1=O	-	-	.	-	-	-
SMILES	CRFR2-BP ag	beta cell repl	UCH37 DUB inh	hiPSC survival	H9c2 protect	CRFBP-R2 block
CC(=NNC(=O)Cn1nc(C)cc1C)c1ccc([N+](=O)[O-])cc1	.	.	-	.	.	.
COc1ccc(CNCc2cc3c(C(C)(C)C)nn(-c4ccccc4)c3[nH]c2=O)cc1	-	-	-	-	-	-
O=C(COc1ccc(Cl)cc1)NNC(=O)c1ccccn1	-	-	-	-	-	-
C(=Nn1cnnc1)c1ccc2c(c1)OCO2	.	.	-	.	.	.
Cc1cc(C(=O)NN)c(C)o1	-	-	-	-	-	-
O=C(c1ccc(-c2nc3ccccc3s2)o1)N1CCN(c2ccccc2O)CC1	-	-	-	-	52	-
CN(C)c1ccc(/C=C/C(=O)c2cccnc2)cc1	120	-	-	-	-	-
CN(C)c1ccc(C=c2sc3n(c2=O)CCCN=3)cc1	.	.	-	.	.	.
Cc1[nH]c2ccccc2c1C=NNC(=O)CNC(=O)c1ccc2c(c1)OCO2	.	.	-	.	.	.
COc1ccc(S(=O)(=O)/N=C2\C=C(Nc3ccc(O)cc3)C(=O)c3ccccc32)cc1	-	-	.	-	-	-
O=C(NN=Cc1cccnc1)c1cc(-c2ccc(Cl)s2)[nH]n1	.	.	-	.	.	.
COc1ccc(/C=C2\SC(=S)N(CC(=O)NCCO)C2=O)cc1	-	-	-	-	-	60
Cc1ccccc1Cn1cc(C=Nn2cnnc2)c2ccccc21	.	.	-	.	.	.
O=C(NC1CC1)c1cccc2c1C(=O)c1ccc(N3CCC(Cc4ccccc4)CC3)cc1S2(=O)=O	83	-	-	-	-	-
CC(=O)Nc1ccc(S(=O)(=O)N2CCC(c3nnc(-c4ccc(C)cc4)o3)CC2)cc1	-	-	-	-	-	77
Cc1ccc(C)c(S(=O)(=O)ON2C(=O)c3ccccc3C2=O)c1	-	-	-	-	-	63
Nc1nnnn1/N=C/c1cc(Cl)cc(Cl)c1O	138	-	.	-	-	-
Cc1ccc(-c2csc(N)n2)s1	-	-	-	-	-	-
N#CC1=CN(Cc2ccccc2)C=C(C=NNc2ccccc2)C1	.	.	-	.	.	.
Cn1cc(/C=C/c2cc[n+](C)cc2)c2cc(Cl)ccc21	-	.	-	-	-	-
O=C(CN1CCCCCCC1)NN=Cc1ccc(F)cc1F	.	.	-	.	.	.
CCOc1ccc(NC(=O)CCNS(=O)(=O)c2cccc3nonc23)cc1	-	-	-	-	-	55
COC(=O)c1ccc(N2CCN(C)CC2)c(NC(=O)COc2ccc(OC)cc2)c1	-	-	-	-	-	-
Cc1cc2[nH]c(=O)cc(-c3ccccc3)n2n1	-	-	-	-	-	-
COc1ccc(OC)c(CNn2c(-c3ccccc3F)nc3ccccc3c2=O)c1	-	-	-	-	-	-
SMILES	CRFR2-BP ag	beta cell repl	UCH37 DUB inh	hiPSC survival	H9c2 protect	CRFBP-R2 block
O=c1nccc(NN=Cc2ccccc2O)[nH]1	.	.	-	.	.	.
Cc1oc2c(c1C(=O)c1ccc(Cl)cc1)C(=O)C(=O)c1ccccc1-2	-	.	.	-	-	-
O=C(Nc1ccc(C(=O)N2CCOCC2)cc1)c1cnn2c(C(F)F)cc(-c3ccccc3)nc12	-	-	-	-	55	-
Cc1c(OCC(=O)NCCN2CCOCC2)ccc2c1oc(=O)c1ccccc12	-	-	-	-	61	-
CCOC(=O)c1ccc(CNC(=O)Cn2nnc(-c3ccccc3F)n2)o1	-	-	.	-	-	-
CCOC(=O)c1c(-c2ccccc2)oc2ccc(OC(C)C(=O)O)cc12 (stereo not drawn)	-	-	.	-	-	52
CCC(=NNC(=O)COc1ccccc1OC)C(CC)=NNC(=O)COc1ccccc1OC	.	.	-	.	.	.
COc1ccccc1NC(=O)CSc1nnc(CNC(=O)c2ccco2)o1	-	-	-	-	-	66
